Test results published in ChEMBL document CHEMBL5647683 (Oncogene, 2008).
Activity calls are given as the source filed them. The rule behind the calls is not given here.

How the values were obtained:
[1] = target: Serine/threonine-protein kinase Sgk1 (Homo sapiens) (UniProt O00141); experiment: Inhibition of SGK (unknown origin) assessed as remaining activity relative to control; values are per cent of control
[2] = system: Mus musculus; experiment: In vivo inhibition of EGFR phosphorylation in EGFR L858R/T790M mutant driven lung cancer mouse model at 20 mg/kg, po measured after 48 hrs by immunohistochemical staining; assay type: functional, organism-based
Outline: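 Doxycycline-maintained L858R/T790M EGFR bitransgenic mice, three per group, received 20 mg/kg by gavage, alone or with 2 mg/kg intraperitoneal rapamycin, three times at 24 h intervals. Mice were killed 1 h after the last dose, about 48 h from the start. Lung sections immunostained for phosphorylated receptors; littermates served as controls.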

[3] = target: Serine/threonine-protein kinase Nek6 (Homo sapiens) (UniProt Q9HC98); experiment: Inhibition of NEK6 (unknown origin) assessed as remaining activity relative to control; values are per cent of control
[4] = target: Mitogen-activated protein kinase 13 (Homo sapiens) (UniProt O15264); experiment: Inhibition of SAPK4 (unknown origin) assessed as remaining activity relative to control; values are per cent of control
[5] = system: NIH3T3; experiment: Inhibition of human EGFR mutant R108K phosphorylation at Y1173 residue expressed in mouse NIH3T3 cells at 1 to 10000 nM incubated for 2 hrs by immunoblot analysis; assay type: cell-based; conditions: dose 1-10000 nM
[6] = system: NCI-N87; experiment: Antitumor activity against human NCI-N87 cells xenografted athymic NMRI-nu/nu female mouse as reduction in tumor volume at 20 mg/kg, po administered daily for 25 days relative to control; assay type: functional; conditions: time 25 day
Outline: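 Female athymic NMRI-nu/nu mice (5–6 weeks, 21–31 g) given 1–5×10⁶ cells into the right flank; MDA-MB-453 tumors started from fresh 2×2×2 mm fragments. At 40–130 mm³, tumors were randomized to weight-based daily oral gavage (10 ml/kg; 1.8% HP-β-CD, 5% acetic acid (10%), 0.5% Natrosol) or vehicle. Caliper measurement 3×/week, volume π/6×L×W². Expressed as cumulative treated/control volume ratio; one-way ANOVA with Dunnett's test.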

[7] = system: Mus musculus; experiment: Antitumor activity against EGFR L858R/T790M mutant driven lung cancer mouse model assessed as reduction in numbers of tumor foci at 20 mg/kg, po administered daily for 2 weeks by IHC staining based analysis; assay type: functional, organism-based
[8] = system: Mus musculus; experiment: Inhibition of mTOR signaling in EGFR L858R/T790M mutant driven lung cancer mouse model assessed as reduction in S6 phosphorylation at 20 mg/kg, po measured after 48 hrs in the presence of rapamycin by immunohistochemical staining; assay type: functional, organism-based
Outline: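 Tet-op-L858R/T790M EGFR/CCSP-rtTA bitransgenic mice on continuous doxycycline diet; three tumor-bearing mice per group given oral gavage at 20 mg/kg (0.5% methocellulose–0.4% Tween 80) plus rapamycin 2 mg/kg i.p. (ethanol stock diluted in 5% PEG400, 5% Tween 80), three doses at 24 h intervals; killed 1 h after last dose; lung sections stained for phospho-S6.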

[9] = system: Mus musculus; experiment: Antitumor activity against EGFR L858R/T790M mutant driven lung cancer mouse model assessed as […] at 20 mg/kg, po administered daily for 1 week in the presence of rapamycin by MRI analysis; assay type: functional, organism-based; conditions: time 1.0 weeks
Outline: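 Bitransgenic L858R/T790M EGFR lung tumor mice on continuous doxycycline received oral gavage at 20 mg/kg/day (0.5% methylcellulose–0.4% Tween 80) plus intraperitoneal rapamycin at 2 mg/kg/day (ethanol stock diluted in 5% PEG400/5% Tween 80) for 1 week. Six mice; MRI before and after treatment; regression as mean ± s.d., Student's t-test.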

[10] = target: Dual specificity tyrosine-phosphorylation-regulated kinase 1A (Homo sapiens) (UniProt Q13627); experiment: Inhibition of DYRK1a (unknown origin) assessed as remaining activity relative to control; values are per cent of control
[11] = system: HT-29; experiment: Antitumor activity against human HT-29 cells xenografted athymic NMRI-nu/nu female mouse as reduction in tumor volume at 20 mg/kg, po administered daily for 25 days relative to control; assay type: functional; conditions: time 25 day
[12] = system: NIH3T3; experiment: Inhibition of colony formation in wild-type EGFR expressing mouse NIH3T3 cells assessed as number of colonies at 1 to 10000 nM incubated for 2 week in the presence of EGF by soft agar assay; assay type: functional, cell-based; conditions: dose 1-10000 nM, time 2.0 weeks
Outline: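 NIH-3T3 cells expressing wild-type or mutant EGFR suspended in top agar (DMEM, 10% calf serum, 0.4% agar) over 0.5% agar bottom layer; drug added to top layer; wild-type cells supplemented with 100 ng/ml EGF. Triplicate plating, 2-week incubation; colonies counted from 10 fields photographed at ×4; values normalized to untreated.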

[13] = system: Mus musculus; experiment: Antitumor activity against EGFR L858R/T790M mutant driven lung cancer mouse model assessed as histological change in lung structure at 20 mg/kg, po administered daily for 2 weeks in the presence of rapamycin by IHC staining based analysis; assay type: functional, organism-based
[14] = system: Mus musculus; experiment: Antitumor activity against EGFR L858R/T790M mutant driven lung cancer mouse model assessed as reduction in tumor volume at 20 mg/kg, po administered daily for 4 weeks by MRI analysis relative to control; assay type: functional; parameters: scale not given: the % may be the effect or the level left
Outline: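 Tet-op-L858R/T790M EGFR/CCSP-rtTA bitransgenic mice, kept on doxycycline diet about 6 weeks and throughout the study. Mice with tumors identified by MRI were gavaged once daily with 20 mg/kg in 0.5% methylcellulose–0.4% Tween 80. MRI repeated at 2 and 4 weeks; tumor volume reduction reported as mean ± s.d.; Student's t-test.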

[15] = Inhibition of human EGFR S752_I759del8 mutant expressed in mouse BaF3 cells assessed as reduction in cell survival incubated for 48 hrs by WST assay
[16] = target: Serine/threonine-protein kinase Nek2 (Homo sapiens) (UniProt P51955); experiment: Inhibition of NEK2A (unknown origin) assessed as remaining activity relative to control; values are per cent of control
[17] = system: Mus musculus; experiment: Antitumor activity against EGFR L858R/T790M mutant driven lung cancer mouse model assessed as increase in fibrosis inside tumor nodules at 20 mg/kg, po administered daily for 2 weeks by IHC staining based analysis; assay type: functional, organism-based
[18] = Cmax in human MDA-MB-453 cells xenografted athymic NMRI-nu/nu female mouse at 20 mg/kg, po administered daily for 25 days by LC-MS-MS method; assay type: ADME, organism-based; conditions: in vivo, time 25 day
[19] = Cmax in human NCI-N87 cells xenografted athymic NMRI-nu/nu female mouse at 20 mg/kg, po administered daily for 25 days by LC-MS-MS method; assay type: ADME, organism-based; conditions: in vivo, time 25 day
[20] = target: Dual specificity mitogen-activated protein kinase kinase 1 (Homo sapiens) (UniProt Q02750); experiment: Inhibition of MKK1 (unknown origin) assessed as remaining activity relative to control; values are per cent of control
Chain of Dual specificity mitogen-activated protein kinase kinase 1 (Homo sapiens) (Q02750 whole entry): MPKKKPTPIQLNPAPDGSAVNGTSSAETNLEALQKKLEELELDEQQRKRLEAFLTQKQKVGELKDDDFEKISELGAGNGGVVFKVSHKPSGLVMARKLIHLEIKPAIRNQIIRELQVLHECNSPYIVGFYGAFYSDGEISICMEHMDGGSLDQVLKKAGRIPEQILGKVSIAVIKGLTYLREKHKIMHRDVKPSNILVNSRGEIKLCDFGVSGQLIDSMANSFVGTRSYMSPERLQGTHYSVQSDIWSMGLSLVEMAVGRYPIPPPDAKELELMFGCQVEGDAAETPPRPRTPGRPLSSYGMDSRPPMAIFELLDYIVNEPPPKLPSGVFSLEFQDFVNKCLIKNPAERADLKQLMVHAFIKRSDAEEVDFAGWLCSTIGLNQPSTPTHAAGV

Chain of Mitogen-activated protein kinase 13 (Homo sapiens) (O15264 whole entry): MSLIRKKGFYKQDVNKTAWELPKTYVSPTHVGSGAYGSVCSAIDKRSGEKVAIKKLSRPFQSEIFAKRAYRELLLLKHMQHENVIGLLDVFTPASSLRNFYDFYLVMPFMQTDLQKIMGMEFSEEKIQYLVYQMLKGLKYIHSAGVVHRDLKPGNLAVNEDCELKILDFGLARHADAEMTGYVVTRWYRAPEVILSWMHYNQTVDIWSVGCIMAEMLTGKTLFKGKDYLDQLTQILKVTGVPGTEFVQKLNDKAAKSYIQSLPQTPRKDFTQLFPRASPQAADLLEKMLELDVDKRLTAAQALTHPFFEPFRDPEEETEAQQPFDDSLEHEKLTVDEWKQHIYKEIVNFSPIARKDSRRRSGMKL
Chain of Serine/threonine-protein kinase Nek2 (Homo sapiens) (P51955 whole entry): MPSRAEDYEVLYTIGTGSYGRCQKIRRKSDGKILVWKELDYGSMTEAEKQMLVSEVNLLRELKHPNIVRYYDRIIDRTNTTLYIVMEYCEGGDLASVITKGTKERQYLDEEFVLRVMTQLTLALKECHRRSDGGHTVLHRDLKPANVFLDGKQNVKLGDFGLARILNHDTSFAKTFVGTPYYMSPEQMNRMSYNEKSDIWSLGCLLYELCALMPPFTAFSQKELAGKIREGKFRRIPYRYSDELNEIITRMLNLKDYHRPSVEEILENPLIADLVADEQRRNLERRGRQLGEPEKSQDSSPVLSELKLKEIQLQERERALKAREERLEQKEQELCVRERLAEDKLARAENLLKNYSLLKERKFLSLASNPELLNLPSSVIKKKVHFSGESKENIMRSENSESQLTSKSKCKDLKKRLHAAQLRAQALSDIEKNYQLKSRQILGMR
Chain of Serine/threonine-protein kinase Nek6 (Homo sapiens) (Q9HC98 whole entry): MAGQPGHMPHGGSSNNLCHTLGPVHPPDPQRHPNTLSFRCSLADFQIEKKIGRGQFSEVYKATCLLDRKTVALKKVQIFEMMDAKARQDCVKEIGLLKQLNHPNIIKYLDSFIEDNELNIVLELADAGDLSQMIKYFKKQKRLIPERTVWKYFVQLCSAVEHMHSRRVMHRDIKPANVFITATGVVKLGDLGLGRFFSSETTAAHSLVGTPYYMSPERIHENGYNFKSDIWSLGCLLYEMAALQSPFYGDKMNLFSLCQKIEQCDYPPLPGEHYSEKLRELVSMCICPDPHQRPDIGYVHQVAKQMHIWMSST
Chain of Serine/threonine-protein kinase Sgk1 (Homo sapiens) (O00141 whole entry): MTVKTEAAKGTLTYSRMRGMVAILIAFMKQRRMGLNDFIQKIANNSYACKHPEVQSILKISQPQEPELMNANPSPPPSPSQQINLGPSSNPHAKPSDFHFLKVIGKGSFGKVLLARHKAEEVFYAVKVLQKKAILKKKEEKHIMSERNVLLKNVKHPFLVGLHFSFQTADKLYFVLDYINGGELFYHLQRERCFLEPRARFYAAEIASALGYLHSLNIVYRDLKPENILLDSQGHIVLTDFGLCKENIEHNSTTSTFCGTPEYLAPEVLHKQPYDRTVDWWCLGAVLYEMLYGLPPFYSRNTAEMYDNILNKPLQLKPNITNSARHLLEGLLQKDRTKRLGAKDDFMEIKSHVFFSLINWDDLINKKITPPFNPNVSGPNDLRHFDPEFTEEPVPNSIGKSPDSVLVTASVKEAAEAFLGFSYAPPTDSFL

residual activity [1]: 72%
residual activity [3]: 95%
residual activity [4]: 97%
residual activity [10]: 40%
residual activity [16]: 94%
Cmax [18]: 83 nM
Cmax [19]: 80 nM
residual activity [20]: 86%
Structure (SMILES): CN(C)C/C=C/C(=O)Nc1cc2c(Nc3ccc(F)c(Cl)c3)ncnc2cc1O[C@H]1CCOC1 [AFATINIB]
Activity [2]: Active
inhibition [5]: Active
T/C [6]: 4%
Activity [7]: Active
Activity [8]: Active
Activity [9]: Active
T/C [11]: 38%
inhibition [12]: Active
Activity [13]: inactive
Activity [14]: >50%
IC50 [15]: 0.2 nM
Activity [17]: Active
